This passage reports IC50, Activity and inhibition results from ChEMBL document CHEMBL4765233, “From Lead to Drug Candidate: Optimization of 3-(Phenylethynyl)-1H-pyrazolo[3,4-d]pyrimidin-4-amine Derivatives as Agents for the Treatment of Triple Negative Breast Cancer” (J Med Chem, 2016).

Series [1] has as its system MDA-MB-231. Put plainly: Antiproliferative activity against human MDA-MB-231 cells assessed as reduction in cell viability incubated for 72 hrs by MTT assay. It counts as functional, cell-based. As to conditions: MDA-MB-231, 72 h. An outline of the steps: (§1)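 MTT viability assay. ATCC cell lines were grown in designated medium with 10% FBS at 37 °C, 5% CO2. Cells seeded at 1500−30000 per well and incubated 24 h, then exposed to compound (0−10 μg/mL) for 72 h. MTT added for 2−4 h. Formazan dissolved in DMSO (adherent) or acidified SDS overnight (suspension), absorbance read at 570 nm. Triplicates; IC50 calculated.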
On the technique in general: Tetrazolium dyes change colour on reduction, which living cells bring about.

Series [2] addresses Ephrin type-A receptor 7 (Homo sapiens, UniProt Q15375). As to the kind of experiment: Inhibition of human recombinant EPHA7 (613 to 909 residues) using KTFCGTPEYLAPEVRREPRILSEEEQEMFRDFDYIADWC incubated for 40 mins in presence of [gamma33P-ATP] by radiometric scintillation counting analysis. An outline of the steps:
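Radiometric kinase assay run as an external profiling service, with ATP at the Km of each kinase. IC50 values are means of two independent experiments.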

The subject of series [3] is MDA-MB-415. As to the kind of experiment: Antiproliferative activity against human MDA-MB-415 cells assessed as reduction in cell viability incubated for 72 hrs by MTT assay. The format is functional, cell-based. The note with it: MDA-MB-415, 72 h. The method in brief: as §1
The subject of series [4] is PC-9. Put plainly: Antiproliferative activity against human PC-9 cells assessed as reduction in cell viability incubated for 72 hrs by MTT assay. The format is functional, cell-based. As to conditions: PC-9, 72 h. The method in brief: as §1
The subject of series [5] is A-375. As to the kind of experiment: Antiproliferative activity against human A-375 cells assessed as reduction in cell viability incubated for 72 hrs by MTT assay. The note with it: A-375, 72 h. It counts as functional, cell-based. The method in brief:
as §1

The subject of series [6] is MIA PaCa-2. As to the kind of experiment: Antiproliferative activity against human MIA PaCa-2 cells assessed as reduction in cell viability incubated for 72 hrs by MTT assay. It counts as functional, cell-based. As to conditions: MIA PaCa-2, 72 h. An outline of the steps: as §1
The test system of series [7] is MV4-11. Put plainly: Antiproliferative activity against human MV4-11 cells assessed as reduction in cell viability incubated for 72 hrs by MTT assay. The format is functional, cell-based. The note with it: MV4-11, 72 h. The method in brief: as §1
For series [8], the system named is MDA-MB-231. Put plainly: Induction of apoptosis in human MDA-MB-231 cells assessed as necrotic cells at 0.01 uM incubated for 24 hrs by annexin V-FITC and propidium iodide staining based flow cytometry analysis (reference value: 0.2 %). It counts as functional. A general note: A flow cytometer gives signals particle by particle.
The subject of series [9] is MDA-MB-231. As to the kind of experiment: Induction of apoptosis in human MDA-MB-231 cells assessed as necrotic cells at 0.1 uM incubated for 24 hrs by annexin V-FITC and propidium iodide staining based flow cytometry analysis (reference value: 0.2 %). The format is functional.
For series [10], the system named is Mus musculus. Put plainly: In vivo inhibition of MEK in SCID mouse xenografted with human MDA-MB-231 cells assessed as reduction in phosphorylation of MEK in tumor tissue at 40 mg/kg, po QD for 21 days by immunohistochemical analysis. The format is functional, organism-based. As to conditions: dose 40.0 mg/kg/day, time 21.0 day. An outline of the steps: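 Tumors taken from xenografted SCID mice dosed orally at 40 mg/kg/q.d. or given control; mice euthanized at set times. Tumors formalin-fixed and paraffin-embedded, stained by immunohistochemistry for phospho-proteins, and imaged by light microscopy.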
(In general: A xenograft is tissue or cells of one species grown in another, often human tumour cells in immunodeficient mice.)

In series [11] the test system is MDA-MB-231. As to the kind of experiment: Induction of apoptosis in human MDA-MB-231 cells xenografted in SCID mouse assessed as increase in cleaved caspase-3 level in tumor tissue at 40 mg/kg, po QD for 21 days by immunohistochemical analysis. The format is functional, organism-based. The note with it: dose 40.0 mg/kg/day, time 21.0 day. An outline of the steps: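 SCID mice carried subcutaneous MDA-MB-231 xenografts (5 × 10^6 cells in 100 μL). Oral dosing in water with 25% PEG400 and 5% DMSO began at 150–200 mm3. Tumours were removed at the end of study, formalin-fixed and paraffin-embedded, then immunostained.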

Series [12] is described as follows: Acute toxicity in Sprague-Dawley rat assessed as histopathological changes in heart at 100 mg/kg, po administered as single dose measured after 24 hrs by H and E staining based light microscope analysis. It counts as organism-based. As to conditions: in vivo. An outline of the steps: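 Sprague-Dawley rats received a single oral dose of 100 mg/kg in sterile water with 25% (v/v) PEG400 plus 5% DMSO. Organs were examined by histology and immunohistochemistry for pathological changes. Behaviour and side effects were checked daily.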

Molecules are shown by their SMILES. The source made the active and inactive calls. The calls are words filed in the database; no cut-off is given here.

Broadly, the IC50 is the concentration that gives 50% inhibition.

Sequence of Ephrin type-A receptor 7 (Q15375 whole entry, the tested form may be a part): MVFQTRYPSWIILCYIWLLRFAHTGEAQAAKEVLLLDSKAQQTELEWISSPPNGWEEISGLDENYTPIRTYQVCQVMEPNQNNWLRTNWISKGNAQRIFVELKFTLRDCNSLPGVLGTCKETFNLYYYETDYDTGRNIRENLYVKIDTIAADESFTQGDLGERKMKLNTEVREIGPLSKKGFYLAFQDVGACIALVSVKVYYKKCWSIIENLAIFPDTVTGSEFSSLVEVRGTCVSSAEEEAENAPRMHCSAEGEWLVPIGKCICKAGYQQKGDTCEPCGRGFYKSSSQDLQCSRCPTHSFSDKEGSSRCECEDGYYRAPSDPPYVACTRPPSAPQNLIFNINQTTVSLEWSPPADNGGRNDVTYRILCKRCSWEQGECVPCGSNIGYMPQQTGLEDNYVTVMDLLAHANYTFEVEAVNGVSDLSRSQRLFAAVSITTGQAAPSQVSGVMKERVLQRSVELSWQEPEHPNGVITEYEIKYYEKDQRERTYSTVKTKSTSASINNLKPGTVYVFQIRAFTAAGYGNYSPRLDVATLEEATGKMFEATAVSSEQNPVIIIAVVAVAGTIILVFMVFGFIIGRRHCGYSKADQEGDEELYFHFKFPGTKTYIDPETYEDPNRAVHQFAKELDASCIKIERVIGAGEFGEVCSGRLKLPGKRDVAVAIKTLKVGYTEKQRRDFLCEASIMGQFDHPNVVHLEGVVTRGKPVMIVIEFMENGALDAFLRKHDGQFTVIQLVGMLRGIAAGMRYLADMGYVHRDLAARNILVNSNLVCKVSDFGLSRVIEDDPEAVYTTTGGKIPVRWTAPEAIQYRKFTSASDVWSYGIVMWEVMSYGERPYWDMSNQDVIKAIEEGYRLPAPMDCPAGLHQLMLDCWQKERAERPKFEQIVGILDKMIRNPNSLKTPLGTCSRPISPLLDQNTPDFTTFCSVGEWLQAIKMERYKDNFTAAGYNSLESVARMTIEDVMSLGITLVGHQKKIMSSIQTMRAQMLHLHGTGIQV

In the case of `Cc1ccc(NC(=O)c2ccc(C)c(C(F)(F)F)c2)cc1C#Cc1nn([C@H]2CC[C@H](O)CC2)c2ncnc(N)c12`, the IC50 was 30 nM in series [1]; 143 nM in series [2]; 10000 nM in series [3]; 152 nM in series [4]; 31 nM in series [5]; < 600 nM in series [6]. Further, the IC50 in series [7] worked out at 138 nM. For the same molecule, the Activity in [8] is 0.42%; in series [9], 1.23%; in [12], “Non-Toxic”. For the same molecule, the inhibition result in series [10] was “Active”. Also, in series [11], the outcome was Active.
